This is an account of results in ChEMBL document CHEMBL3396951, “Design, synthesis and SAR studies of GABA uptake inhibitors derived from 2-substituted pyrrolidine-2-yl-acetic acids” (Bioorg Med Chem, 2015).

Holding throughout (type): cell-based
Experiment [1] deals with Sodium- and chloride-dependent GABA transporter 1 (Mus musculus) (UniProt P31648). In words: Inhibition of mouse GAT1 expressed in HEK293 cells assessed as remaining [3H]GABA uptake at 100 uM by [3H]GABA uptake assay. The essentials: (§1)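 Transfected HEK293 cells (mGAT1–4) tested for [3H]GABA uptake at 100 µM test substance. Remaining uptake is expressed against a control without inhibitor.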

The target of experiment [2] is T1, GABA transporter 4 (Mus musculus, UniProt P31650).
T1 sequence (P31650 whole entry): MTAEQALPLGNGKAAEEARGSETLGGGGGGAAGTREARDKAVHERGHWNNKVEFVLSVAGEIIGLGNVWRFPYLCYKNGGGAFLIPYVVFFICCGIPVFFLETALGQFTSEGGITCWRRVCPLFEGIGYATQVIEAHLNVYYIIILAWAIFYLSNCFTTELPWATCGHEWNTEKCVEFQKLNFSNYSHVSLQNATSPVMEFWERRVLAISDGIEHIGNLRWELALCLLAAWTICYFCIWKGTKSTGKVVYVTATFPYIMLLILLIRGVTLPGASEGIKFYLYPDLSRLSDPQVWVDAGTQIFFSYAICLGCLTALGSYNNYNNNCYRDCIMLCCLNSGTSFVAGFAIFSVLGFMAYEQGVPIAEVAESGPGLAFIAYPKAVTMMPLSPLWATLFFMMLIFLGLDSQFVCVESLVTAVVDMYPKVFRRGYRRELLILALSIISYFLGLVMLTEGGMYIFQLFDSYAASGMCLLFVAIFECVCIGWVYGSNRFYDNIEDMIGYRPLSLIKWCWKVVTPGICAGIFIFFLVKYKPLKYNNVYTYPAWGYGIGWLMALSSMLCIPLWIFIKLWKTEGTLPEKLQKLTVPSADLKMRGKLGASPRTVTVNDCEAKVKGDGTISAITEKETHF
The experiment is described as follows: Inhibition of mouse GAT4 expressed in HEK293 cells by [3H]GABA uptake assay.

Experiment [3] addresses T2, GABA transporter 3 (Mus musculus) (UniProt P31649).
T2 sequence (whole entry): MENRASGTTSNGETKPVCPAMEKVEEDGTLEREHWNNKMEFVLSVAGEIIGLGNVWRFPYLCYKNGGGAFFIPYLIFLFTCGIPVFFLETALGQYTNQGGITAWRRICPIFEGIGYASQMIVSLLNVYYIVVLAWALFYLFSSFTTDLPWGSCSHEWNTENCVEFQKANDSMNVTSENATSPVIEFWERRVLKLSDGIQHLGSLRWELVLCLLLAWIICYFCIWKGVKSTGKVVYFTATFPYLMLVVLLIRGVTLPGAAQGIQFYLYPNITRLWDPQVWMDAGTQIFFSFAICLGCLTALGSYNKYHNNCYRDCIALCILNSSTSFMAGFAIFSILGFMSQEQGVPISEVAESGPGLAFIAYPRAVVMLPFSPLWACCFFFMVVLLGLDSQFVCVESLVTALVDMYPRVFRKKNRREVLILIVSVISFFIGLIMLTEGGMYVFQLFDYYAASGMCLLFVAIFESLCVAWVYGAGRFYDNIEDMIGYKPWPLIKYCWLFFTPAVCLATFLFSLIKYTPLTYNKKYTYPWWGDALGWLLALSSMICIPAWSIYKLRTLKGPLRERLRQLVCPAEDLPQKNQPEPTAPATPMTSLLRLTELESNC
In words: Inhibition of mouse GAT3 expressed in HEK293 cells assessed as remaining [3H]GABA uptake at 100 uM by [3H]GABA uptake assay. Put shortly:
as §1

For experiment [4], the target named is T3, GABA transporter 2 (Mus musculus) (UniProt P31651).
T3 sequence (whole entry): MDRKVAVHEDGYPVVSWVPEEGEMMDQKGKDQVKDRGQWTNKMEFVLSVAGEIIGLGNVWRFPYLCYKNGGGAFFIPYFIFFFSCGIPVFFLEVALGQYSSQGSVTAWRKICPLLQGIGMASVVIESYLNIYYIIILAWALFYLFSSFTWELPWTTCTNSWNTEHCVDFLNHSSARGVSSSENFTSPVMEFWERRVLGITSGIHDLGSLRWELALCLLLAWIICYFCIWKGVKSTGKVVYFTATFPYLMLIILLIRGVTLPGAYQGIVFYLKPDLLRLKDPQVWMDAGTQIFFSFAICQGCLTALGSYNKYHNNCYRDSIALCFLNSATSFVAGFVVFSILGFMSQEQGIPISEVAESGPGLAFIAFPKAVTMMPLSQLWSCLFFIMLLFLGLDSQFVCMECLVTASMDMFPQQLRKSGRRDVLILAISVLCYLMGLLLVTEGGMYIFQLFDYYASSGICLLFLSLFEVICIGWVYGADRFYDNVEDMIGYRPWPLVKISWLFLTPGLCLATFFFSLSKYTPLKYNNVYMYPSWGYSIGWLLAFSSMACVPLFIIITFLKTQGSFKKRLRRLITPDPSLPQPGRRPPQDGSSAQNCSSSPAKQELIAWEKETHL
In words: Inhibition of mouse GAT2 expressed in HEK293 cells assessed as remaining [3H]GABA uptake at 100 uM by [3H]GABA uptake assay. The essentials:
as §1

For orientation: IC50 means the concentration that inhibits the measured activity by half. As to `COc1ccc(C(OCCN2CCC[C@@H]2[C@H](O)C(=O)O)(c2ccc(OC)cc2)c2ccc(OC)cc2)cc1` (racemic), the Activity in experiment [1] was found to be 80%; in experiment [3], 70%; in experiment [4] it was 64%. The midpoint of inhibition in experiment [2], the IC50, lay at 6.61 µM.
